Here are results for 30 compounds from ChEMBL document CHEMBL1799995, “17(R),18(S)-epoxyeicosatetraenoic acid, a potent eicosapentaenoic acid (EPA) derived regulator of cardiomyocyte contraction: structure-activity relationships and stable analogues” (J Med Chem, 2011).

Data set [1] in a line: Negative chronotropic activity in neonatal Wistar rat Cardiomyocytes assessed as change in heart beating at 30 nM and at 37 degC after 5 mins. In kind it is functional, Cardiac muscle cell. In a few lines: (§1)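 NRCMs from 1–2-day-old Wistar rats were cultured as monolayers in Halle SM 20-I medium with 10% heat-inactivated FCS and 2 μM fluorodeoxyuridine. Spontaneously beating clusters formed after 5–7 days (120–150 beats/min at 37 °C, inverted microscope). Compounds came from 1000-fold ethanol stocks and were tested at 30 nM final. Beating rates of 6–8 clusters were counted before and 5 min after addition. The change in beats/min is given as mean ± SE, n = 18–40 clusters from ≥3 independent cultures.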

Data set [2] deals with Cardiac muscle cell. As to the kind of experiment: Negative chronotropic activity in neonatal Wistar rat Cardiomyocytes assessed as change in heart beating at > 5 nM after 5 mins at 37 degC. In kind it is functional, cell-based.
Data set [3] concerns Liver. The experiment in a line: Metabolic stability in rat liver homogenates assessed as formation of regioisomeric hydroxy metabolite after 30 mins by LC-MS analysis. The format is ADME, tissue-based. The conditions noted are these: tissue homogenate, 0.5 h. In a few lines:
(§2)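 Compounds were incubated with rat liver homogenate plus NADPH for 30 min at 37 °C. Parent compound and hydroxy-metabolites were analysed by LC/MS.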

Data set [4] concerns the target T1, Bifunctional epoxide hydrolase 2 (Homo sapiens) (UniProt P34913).
T1 sequence (whole entry): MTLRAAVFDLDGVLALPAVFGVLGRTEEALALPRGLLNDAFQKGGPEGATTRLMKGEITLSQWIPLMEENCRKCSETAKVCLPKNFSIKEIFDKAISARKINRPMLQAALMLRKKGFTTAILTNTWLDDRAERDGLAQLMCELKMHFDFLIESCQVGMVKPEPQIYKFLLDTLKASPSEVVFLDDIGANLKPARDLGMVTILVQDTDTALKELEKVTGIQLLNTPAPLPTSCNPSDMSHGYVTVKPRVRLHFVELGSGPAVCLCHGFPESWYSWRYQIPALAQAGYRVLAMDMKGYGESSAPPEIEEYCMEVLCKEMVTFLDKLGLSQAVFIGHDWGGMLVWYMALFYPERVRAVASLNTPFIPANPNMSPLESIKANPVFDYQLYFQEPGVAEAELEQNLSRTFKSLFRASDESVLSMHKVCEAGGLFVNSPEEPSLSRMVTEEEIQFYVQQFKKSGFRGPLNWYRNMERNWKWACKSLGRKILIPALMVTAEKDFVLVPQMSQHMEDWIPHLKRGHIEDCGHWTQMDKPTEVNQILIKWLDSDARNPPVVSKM
As to the kind of experiment: Inhibition of soluble epoxide hydrolase at 5 uM.

Data set [5] in a line: Metabolic stability in rat liver homogenates assessed as compound remaining after 30 mins by LC-MS analysis. In kind it is ADME, tissue-based. In a few lines:
as §2

Data set [6] relates to Cardiac muscle cell. The experiment in a line: Inhibition of (Z)-16-(3-ethyloxiran-2-yl)hexadec-11-enoic acid -induced negative chronotropic activity in neonatal Wistar rat Cardiomyocytes at 30 nM after 5 mins. The format is functional, cell-based. In a few lines: (§3)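 NRCMs from 1–2-day-old Wistar rats were cultured as monolayers in Halle SM 20-I medium with 10% heat-inactivated FCS and 2 μM fluorodeoxyuridine. Spontaneously beating clusters formed after 5–7 days (120–150 beats/min). Cells were preincubated with the test antagonist (30 nM final) for 5 min at 37 °C, then the agonist was added (30 nM final). Beating was counted under an inverted microscope.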

The subject of data set [7] is Liver. The experiment in a line: Metabolic stability in rat liver homogenates assessed as formation of vic-diol 4 by LC-MS analysis. In kind it is ADME, tissue-based. The conditions noted are these: tissue homogenate.
The test system of data set [8] is Liver. The experiment in a line: Metabolic stability in rat liver homogenates assessed as epoxidation of compound by LC-MS analysis. In kind it is ADME, tissue-based. The conditions noted are these: tissue homogenate.
The test system of data set [9] is Liver. As to the kind of experiment: Metabolic stability in rat liver homogenates assessed as hydroxylation of compound by LC-MS analysis. The format is ADME, tissue-based. The conditions noted are these: tissue homogenate. In outline:
as §2

The nature of data set [10]: Metabolic stability in rat liver homogenates after 30 mins by LC-MS analysis. The format is ADME, tissue-based. In outline: as §2
Data set [11] in a line: Negative chronotropic activity in neonatal Wistar rat Cardiomyocytes assessed as change in heart beating after 5 mins at 37 degC. In kind it is functional, cell-based. The conditions noted are these: cardiac muscle cell. In outline:
as §1

In data set [12] the target is T1, Bifunctional epoxide hydrolase 2 (Homo sapiens). The conditions noted are these: 1 to 5 uM.
The nature of data set [13]: Inhibition of EPA-induced negative chronotropic activity in neonatal Wistar rat Cardiomyocytes at 30 nM after 5 mins. Details: scale not given: the % may be the effect or the level left. The format is functional, Cardiac muscle cell.
Data set [14] in a line: Inhibition of (5Z,8Z,11Z,14Z)-16-(3-ethyloxiran-2-yl)hexadeca-5,8,11,14-tetraenoic acid-induced negative chronotropic activity in neonatal Wistar rat Cardiomyocytes at 30 nM after 5 mins. In kind it is functional, Cardiac muscle cell. Further details: scale not given: the % may be the effect or the level left. In a few lines: as §3
Data set [15] is described as follows: Inhibition of (5Z,11Z)-16-(3-ethyloxiran-2-yl)hexadeca-5,11-dienoic acid-induced negative chronotropic activity in neonatal Wistar rat Cardiomyocytes at 30 nM after 5 mins. Details: scale not given: the % may be the effect or the level left. The format is functional, Cardiac muscle cell. In a few lines:
as §3

Data set [16] can be described thus: Inhibition of (Z)-16-(2-(methylamino)-2-oxoacetamido)hexadec-11-enoic acid-induced negative chronotropic activity in neonatal Wistar rat Cardiomyocytes at 30 nM after 5 mins. In kind it is functional, Cardiac muscle cell. Details: scale not given: the % may be the effect or the level left. In outline: as §3

Active and inactive are the calls of the source. The rule behind the calls is not given here.

`CCC1OC1CCCCCCCCCCCCCCCC(=O)O` (stereo not given): in data set [1], the Activity turned out to be 0.8 bpm.

For the compound `CNC(=O)C(=O)NCCCC/C=C/CCCCCCCCCC(=O)O`, in data set [1], the Activity is on record as -4.7 bpm. Further, the result in the data set on Cardiac muscle cell [2] was inactive.

The share remaining is the share of the starting amount still present when the sample was taken. In the case of `CNC(=O)C(=O)NCCCC/C=C\CCCCCCCCCC(=O)O`, the Activity in data set [1] was -33.7 bpm. For the same compound, the result with Cardiac muscle cell [2] was Active. The Stability entry in the data set with Liver [3] was “Stable”. Also, the inhibition entry in data set [4] was “inactive”. The amount remaining at 0.5 h in [5] was > 85%.

Take `CCC1OC1C/C=C\CCCCCCCCCCCCC(=O)O` (stereo not given): the Activity in data set [1] is on record as -1.2 bpm. In the data set with Cardiac muscle cell [6], the outcome was Active.

In the case of `CCC1OC1CCCCCCCCCC/C=C\CCCC(=O)O` (stereo not given), the Activity in data set [1] is -0.6 bpm.

For `CCNC(=O)NC/C=C\CCCCCCCCCCCCC(=O)O`, in data set [1], the Activity is 17.8 bpm.

With `CCC1OC1C/C=C\C/C=C\C/C=C\C/C=C\CCCC(=O)O` (stereo not given), in data set [1], the Activity was -22.5 bpm. Also, the Stability result with Liver [7], with Liver [8] and with Liver [9] was “Unstable” each time. Besides, the amount remaining at 0.5 h in [10] is 20%.

Take `CNC(=O)C(=O)NC/C=C\CCCCCCCCCCCCC(=O)O`: the Activity in [1] is recorded as -1.3 bpm. Also, in data set [4], the inhibition entry is “inactive”.

Take `CCCNC(=O)CCCC/C=C\CCCCCCCCCC(=O)O`: the Activity in data set [1] was -4.7 bpm.

For the compound `CCCCNC(=O)CCC/C=C\CCCCCCCCCC(=O)O`, the Activity in data set [1] was -22.4 bpm.

In general, EC50 refers to the concentration giving half of the maximal effect. Regarding `CC[C@@H]1O[C@@H]1C/C=C\C/C=C\C/C=C\C/C=C\CCCC(=O)O`, in data set [1], the Activity is listed as -21.3 bpm. Besides, the EC50 in data set [11] came out at 1 nM. The result with Cardiac muscle cell [2] was Active.

Consider `CCNC(=O)NCCCC/C=C\CCCCCCCCCC(=O)O`, for which the Activity in data set [1] is -27 bpm. Besides, the result in the data set on Cardiac muscle cell [2] was Active. Further, in data set [12], the inhibition entry is “Dose-dependent effect”.

Turning to `CCCC(=O)NCCCC/C=C\CCCCCCCCCC(=O)O`, the Activity in data set [1] is reported as -1.6 bpm.

As for `CC[C@H]1O[C@H]1C/C=C\C/C=C\C/C=C\C/C=C\CCCC(=O)O`, the Activity in data set [1] is recorded as 1.3 bpm.

Turning to `CCC1OC1CCCC/C=C\CCCCCCCCCC(=O)O` (stereo not given), the Activity in [1] was -18.3 bpm.

Consider `CC[C@H]1O[C@H]1C/C=C\CCCCCCCCCCCCC(=O)O`, for which the Activity in data set [1] amounted to 0.7 bpm.

Turning to `CC[C@@H]1O[C@@H]1C/C=C\CCCCCCCCCCCCC(=O)O`, the Activity in data set [1] was -21.1 bpm.

Take `CCCC(=O)NC/C=C\CCCCCCCCCCCCC(=O)O`: the Activity in data set [1] is recorded as 12.8 bpm.

Regarding `O=C(O)CCCCCCCCC/C=C\CCCC[C@H]1O[C@H]1CCO`, the Activity in data set [1] is -4.8 bpm.

For `CCC1OC1CCCCCCC/C=C\CCCCCCC(=O)O` (stereo not given), the Activity in [1] is given as -0.6 bpm.

On to `CCN(C)C(=O)N(C)CCCC/C=C\CCCCCCCCCC(=O)O`, for which the Activity in data set [1] is reported as -5.8 bpm.

As for `CCC1OC1C/C=C\CCCC/C=C\CCCCCCC(=O)O` (stereo not given), the Activity in data set [1] is -2.7 bpm; in [13], 90%; in data set [14], 90%; in data set [15] it was 90%; in data set [16], 90%. Further, the result with Cardiac muscle cell [6] was Active.

In the case of `CNC(=O)C(=O)NCCCCC#CCCCCCCCCCC(=O)O`, the Activity in data set [1] was -2.6 bpm.

For the compound `CCC1OC1C/C=C\CCCCCCC/C=C\CCCC(=O)O` (stereo not given), in [1], the Activity turned out to be 0 bpm.

Consider `O=C(O)CCCCCCCCC/C=C\CCCC[C@@H]1O[C@@H]1CCO`, for which the Activity in data set [1] was -1.4 bpm.

As for `CCC1OC1CCCC/C=C\CCCC/C=C\CCCC(=O)O` (stereo not given), in [1], the Activity was -19.8 bpm.

Consider `CCC(O)C(O)C/C=C\C/C=C\C/C=C\C/C=C\CCCC(=O)O` (stereo not given), for which, in data set [1], the Activity was determined as 0 bpm.

Take `CC[C@H]1O[C@H]1CCCC/C=C\CCCCCCCCCC(=O)O`: the Activity in data set [1] is 3.3 bpm.

Turning to `CCCC(=O)N(CCCC/C=C\CCCCCCCCCC(=O)O)C(C)C`, the Activity in data set [1] came to 0.2 bpm.

For `CC[C@@H]1O[C@@H]1CCCC/C=C\CCCCCCCCCC(=O)O`, the Activity in [1] is given as -20.3 bpm.
